In ChEMBL document CHEMBL4261552, “4-Hydroxy-N-[3,5-bis(trifluoromethyl)phenyl]-1,2,5-thiadiazole-3-carboxamide: a novel inhibitor of the canonical NF-κB cascade” (Medchemcomm, 2017):
pIC50: −log10 of the molar value. Active and inactive are the calls of the source. The rule behind the calls is not given here.

Experiments:
Jurkat = assay: Inhibition of TNFalpha-activated canonical NF-kB signaling pathway in human Jurkat cells assessed as residual activity at 1 uM after 6 hrs by luciferase reporter gene assay relative to control; type: cell-based
Method in brief: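 Jurkat cells nucleofected with 3 µg of NF-κB-RE firefly luciferase and TK-Renilla plasmids (10:1), then cultured 24 h at 37 °C. Compound added for a further 6 h, with TNFα in the last 20 min. Firefly luminescence normalized to Renilla and expressed as % of DMSO+TNFα control; mean ± SD of three experiments.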

[1] = molecular target: T1, Inhibitor of nuclear factor kappa-B kinase subunit epsilon (Homo sapiens, UniProt Q14164); assay: Inhibition of human IKKepsilon using ERLLDDRHDSGLDSMKDEE as substrate after 60 mins in presence of ATP by ADP-Glo kinase assay
T1 sequence (Q14164 whole entry): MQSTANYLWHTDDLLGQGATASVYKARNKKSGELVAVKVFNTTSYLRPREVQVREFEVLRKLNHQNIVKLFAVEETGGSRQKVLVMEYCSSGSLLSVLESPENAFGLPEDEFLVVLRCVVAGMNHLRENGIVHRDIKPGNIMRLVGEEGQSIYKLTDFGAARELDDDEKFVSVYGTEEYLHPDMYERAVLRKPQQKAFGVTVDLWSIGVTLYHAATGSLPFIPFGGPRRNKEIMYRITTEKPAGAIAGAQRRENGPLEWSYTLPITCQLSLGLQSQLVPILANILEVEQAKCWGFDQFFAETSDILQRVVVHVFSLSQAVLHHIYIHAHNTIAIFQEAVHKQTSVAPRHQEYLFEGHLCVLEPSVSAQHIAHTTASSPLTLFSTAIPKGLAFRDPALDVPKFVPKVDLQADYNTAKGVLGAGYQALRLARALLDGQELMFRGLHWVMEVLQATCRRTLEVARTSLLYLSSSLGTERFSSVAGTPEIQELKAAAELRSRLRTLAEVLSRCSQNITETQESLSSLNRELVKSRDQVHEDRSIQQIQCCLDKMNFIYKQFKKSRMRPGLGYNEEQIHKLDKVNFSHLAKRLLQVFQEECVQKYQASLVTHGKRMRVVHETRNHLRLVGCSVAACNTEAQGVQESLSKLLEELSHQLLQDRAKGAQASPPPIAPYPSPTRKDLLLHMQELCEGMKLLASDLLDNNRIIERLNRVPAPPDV

[2] = molecular target: T2, Inhibitor of nuclear factor kappa-B kinase subunit beta (Homo sapiens, UniProt O14920); assay: Inhibition of human IKKbeta using ERLLDDRHDSGLDSMKDEE as substrate after 60 mins in presence of ATP by ADP-Glo kinase assay
T2 sequence (O14920 whole entry): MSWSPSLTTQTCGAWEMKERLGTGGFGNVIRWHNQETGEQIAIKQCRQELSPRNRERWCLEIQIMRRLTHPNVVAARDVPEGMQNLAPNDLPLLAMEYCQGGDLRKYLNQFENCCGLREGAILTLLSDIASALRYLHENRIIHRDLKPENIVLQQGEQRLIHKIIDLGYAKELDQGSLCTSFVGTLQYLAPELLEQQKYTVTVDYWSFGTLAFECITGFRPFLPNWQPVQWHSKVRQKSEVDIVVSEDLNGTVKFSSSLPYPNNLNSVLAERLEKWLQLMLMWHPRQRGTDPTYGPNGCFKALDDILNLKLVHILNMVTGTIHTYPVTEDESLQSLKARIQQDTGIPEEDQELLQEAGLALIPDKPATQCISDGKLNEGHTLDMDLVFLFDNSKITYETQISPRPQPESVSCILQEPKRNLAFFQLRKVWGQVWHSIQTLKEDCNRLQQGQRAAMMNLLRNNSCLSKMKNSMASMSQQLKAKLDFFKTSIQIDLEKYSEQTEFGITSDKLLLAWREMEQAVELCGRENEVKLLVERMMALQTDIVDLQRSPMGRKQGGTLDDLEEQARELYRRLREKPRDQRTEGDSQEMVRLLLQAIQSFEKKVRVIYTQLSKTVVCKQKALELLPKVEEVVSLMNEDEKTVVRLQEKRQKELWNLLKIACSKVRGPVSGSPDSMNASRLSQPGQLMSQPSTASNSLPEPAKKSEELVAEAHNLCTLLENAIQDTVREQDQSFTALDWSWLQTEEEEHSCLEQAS

MDA-MB-231 = assay: Inhibition of constitutively activated canonical NF-kB signaling pathway in human MDA-MB-231 cells assessed as residual activity at 10 uM after 6 hrs by luciferase reporter gene assay relative to control; type: cell-based
Method in brief: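 MDA-MB-231 cells (constitutive NF-κB) nucleofected with 3 µg of NF-κB-RE firefly luciferase plus TK-Renilla plasmids (10:1), then cultured 24 h. Compound added for a further 6 h or 24 h, without stimulus. Firefly/Renilla ratio expressed as % of DMSO-treated control; mean ± SD of three independent experiments.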

[3] = molecular target: Mitogen-activated protein kinase kinase kinase 14 (Homo sapiens, UniProt Q99558); assay: Inhibition of human NIK using AKDVDQGSLCTSFVGTLQY as substrate after 60 mins in presence of ATP by ADP-Glo kinase assay
Chain of Mitogen-activated protein kinase kinase kinase 14 (Q99558 whole entry): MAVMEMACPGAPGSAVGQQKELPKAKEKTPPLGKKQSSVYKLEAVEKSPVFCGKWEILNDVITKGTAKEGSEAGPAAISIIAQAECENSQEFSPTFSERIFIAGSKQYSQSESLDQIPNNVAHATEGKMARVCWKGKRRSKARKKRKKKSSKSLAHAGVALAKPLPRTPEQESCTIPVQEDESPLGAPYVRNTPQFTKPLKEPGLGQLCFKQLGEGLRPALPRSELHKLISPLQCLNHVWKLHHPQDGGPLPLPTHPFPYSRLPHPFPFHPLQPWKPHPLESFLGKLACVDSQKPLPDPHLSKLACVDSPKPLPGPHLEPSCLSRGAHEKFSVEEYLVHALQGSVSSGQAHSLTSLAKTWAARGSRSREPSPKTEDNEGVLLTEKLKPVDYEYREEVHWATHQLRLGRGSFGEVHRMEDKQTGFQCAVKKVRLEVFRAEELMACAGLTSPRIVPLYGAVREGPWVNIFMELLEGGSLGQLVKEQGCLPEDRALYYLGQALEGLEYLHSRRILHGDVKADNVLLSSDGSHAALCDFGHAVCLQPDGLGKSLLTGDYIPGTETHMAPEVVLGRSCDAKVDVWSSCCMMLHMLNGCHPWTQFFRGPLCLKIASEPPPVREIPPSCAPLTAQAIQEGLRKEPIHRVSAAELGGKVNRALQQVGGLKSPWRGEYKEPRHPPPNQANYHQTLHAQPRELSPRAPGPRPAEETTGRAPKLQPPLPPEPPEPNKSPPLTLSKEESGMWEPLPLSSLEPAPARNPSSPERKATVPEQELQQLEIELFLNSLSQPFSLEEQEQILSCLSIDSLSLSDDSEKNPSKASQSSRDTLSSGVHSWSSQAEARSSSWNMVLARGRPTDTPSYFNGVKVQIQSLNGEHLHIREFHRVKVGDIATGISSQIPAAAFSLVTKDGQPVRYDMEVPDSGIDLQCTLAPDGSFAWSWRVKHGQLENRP

[4] = molecular target: T2, Inhibitor of nuclear factor kappa-B kinase subunit beta; assay: Inhibition of IKK-beta in human Jurkat cells assessed as reduction in TNFalpha-stimulated IkBalpha degradation preincubated for 60 mins followed by TNFalpha stimulation for 20 mins by immunoblot analysis; type: cell-based
[5] = molecular target: Inhibitor of NF-kappa-B kinase (IKK) (Homo sapiens) (UniProt O14920+O15111+Q9Y6K9); assay: Inhibition of IKKbeta/IKKalpha/NEMO complex immunoprecipated from TNFalpha-stimulated human Jurkat cells at 100 uM relative to control
[6] = molecular target: T3, Inhibitor of nuclear factor kappa-B kinase subunit beta (Homo sapiens) (UniProt O14920); assay: Inhibition of human IKKbeta at 100 uM using ERLLDDRHDSGLDSMKDEE as substrate after 60 mins in presence of ATP by ADP-Glo kinase assay relative to control
T3 sequence (whole entry): T2 sequence (O14920 whole entry)

[7] = molecular target: T3, Inhibitor of nuclear factor kappa-B kinase subunit beta (Homo sapiens); assay: Induction of IKKbeta phosphorylation at S177/181 residues in TNFalpha-stimulated human Jurkat cells at 10 uM preincubated for 60 mins followed by TNFalpha-stimulation for 20 mins by immunoblot analysis; type: cell-based
Method in brief: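 Jurkat E6.1 cells in X-VIVO 15 with 10% FBS, passages 5–10, were pretreated 60 min with 10 µM compound (DMSO vehicle), then stimulated 20 min with TNFα 15 ng/mL. Lysates were made with protease and phosphatase inhibitors, 20 µg/lane was run on 12% SDS-PAGE, and IKKα/IKKβ phosphorylation was detected by immunoblot with ECL. Three independent experiments were run.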

With `O=C(Nc1cc(C(F)(F)F)cc(C(F)(F)F)c1)c1nsnc1O` the Activity (Jurkat) was 15.9%, the pIC50 [1] was < 4.00 and the pIC50 [2] was < 4.00. The Activity (MDA-MB-231) was 96.1%, the pIC50 [3] was < 4.00 and the pIC50 [4] was 6.84.

`O=C(Nc1cc(C(F)(F)F)cc(C(F)(F)F)c1)c1cc(Cl)ccc1O` [IMD-0354] was tested, and the Activity (Jurkat) was 23.5%, the pIC50 [1] was < 4.00 and the pIC50 [2] was < 4.00. For the same molecule, the inhibition [5] was 40%, the Activity (MDA-MB-231) was 99% and the inhibition [6] was 5.43%. For the same molecule, the Activity [7] was “Active”, the pIC50 [3] was < 4.00 and the pIC50 [4] was 6.66.
